Experimental data reported in ChEMBL document CHEMBL4004799, “Octaminomycins A and B, Cyclic Octadepsipeptides Active against Plasmodium falciparum” (J Nat Prod, 2017).
Active and inactive are the calls of the source. No cut-off for these calls is given here. Where a SMILES comes first, the peptide text is derived from it. Bridges are numbered along the chain shown (N, C = ends). [ ]: non-standard residue; d: D form. The star is where a group is joined. NMeY = CN[C@@H](Cc1ccc(O)cc1)C(=O)O; Propionyl = CCC(=O)*

What was measured:
[1] = tested on: Plasmodium falciparum; assay: Antimalarial activity against chloroquine-sensitive Plasmodium falciparum 3D7; type: functional
In short: (§1)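 P. falciparum strains maintained at 37 °C under 5.0% CO2 in human erythrocytes (3% hematocrit), RPMI1640 with 10% human plasma; assay run per an earlier published method; IC50 in μM.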

[2] = tested on: Plasmodium falciparum; assay: Antimalarial activity against chloroquine-resistant Plasmodium falciparum K1; type: functional; in short: as §1
[3] = tested on: Aspergillus fumigatus; assay: Antimicrobial activity against Aspergillus fumigatus Af293 up to 30 uM after 48 hrs by broth microdilution assay; type: functional
[4] = tested on: NRK; assay: Cytotoxicity against rat NRK cells infected with temperature-sensitive mutant of Rous sarcoma virus after 48 hrs by WST-8 assay; type: cell-based
In short: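 Rat kidney cells infected with ts25 (T-class Rous sarcoma virus Prague mutant) grown at permissive 32 °C in MEM + 10% calf serum; […] cells/well seeded, compounds applied 48 h; WST-8 (1/10 volume) added for 1 h, growth read as absorbance at 450 nm.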

[5] = tested on: Escherichia coli; assay: Antimicrobial activity against Escherichia coli HO141 up to 30 uM after 24 hrs by broth microdilution assay; type: functional
[6] = tested on: Staphylococcus aureus; assay: Antimicrobial activity against Staphylococcus aureus 209 up to 30 uM after 24 hrs by broth microdilution assay; type: functional
[7] = tested on: Candida albicans; assay: Antimicrobial activity against Candida albicans JCM1542 up to 30 uM after 24 hrs by broth microdilution assay; type: functional
[8] = Cytotoxicity against temperature-sensitive mouse FT210 cells after 48 hrs by WST-8 assay; type: cell-based; settings: FT210, 48 h
In short: (§2)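 Cells were seeded in 96-well plates and exposed to compounds for 48 h. HL-60 cells were grown at 37 °C in RPMI-1640 with 10% FBS. tsFT210 cells, a mouse FM3A cdc2 temperature-sensitive mutant, were grown at 32 °C in RPMI-1640 with 5% calf serum. WST-8 was added at 1/10 volume for 1 h, and growth was read as absorbance at 450 nm.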

[9] = tested on: Pyricularia oryzae; assay: Antimicrobial activity against Pyricularia oryzae kita-1 up to 30 uM after 48 hrs by broth microdilution assay; type: functional
[10] = tested on: HeLa; assay: Cytotoxicity against human HeLa cells after 48 hrs by WST-8 assay; type: cell-based
[11] = tested on: HL-60; assay: Cytotoxicity against human HL60 cells after 48 hrs by WST-8 assay; type: cell-based; settings: HL-60, 48 h; in short: as §2
[12] = tested on: Plasmodium falciparum; assay: Antimalarial activity against chloroquine-resistant Plasmodium falciparum Dd2; type: functional; in short: as §1

In the case of `CCC(=O)N[C@@H]1C(=O)N[C@@H](Cc2ccccc2)C(=O)N[C@H](CC(C)C)C(=O)N[C@@H](C(C)C)C(=O)N2CCC[C@H]2C(=O)N[C@@H](CC(C)C)C(=O)N(C)[C@@H](Cc2ccc(O)cc2)C(=O)N2CCC[C@H]2C(=O)O[C@@H]1C` (Propionyl-TF[dL]VPL[NMeY]P; ester 1-C), the IC50 [1] is reported as 1.5 µM, the IC50 [2] is reported as 1.3 µM and the Activity [3] is reported as “inactive”. For the same compound, the IC50 [4] was over 30 µM, the Activity [5] was “inactive” and the Activity [6] was “inactive”. For the same compound, the Activity [7] was “inactive”, the IC50 [8] was over 30 µM and the Activity [9] was “inactive”. The IC50 [10] was over 30 µM, the IC50 [11] was over 30 µM and the IC50 [12] was 1.6 µM.

With `CC(=O)N[C@@H]1C(=O)N[C@@H](Cc2ccccc2)C(=O)N[C@H](CC(C)C)C(=O)N[C@@H](C(C)C)C(=O)N2CCC[C@H]2C(=O)N[C@@H](CC(C)C)C(=O)N(C)[C@@H](Cc2ccc(O)cc2)C(=O)N2CCC[C@H]2C(=O)O[C@@H]1C` (Ac-TF[dL]VPL[NMeY]P; ester 1-C) the IC50 [1] was 1.5 µM, the IC50 [2] was 0.83 µM and the Activity [3] was “inactive”. The IC50 [4] was over 30 µM, the Activity [5] was “inactive” and the Activity [6] was “inactive”. For the same compound, the Activity [7] was “inactive”, the IC50 [8] was over 30 µM and the Activity [9] was “inactive”. The IC50 [10] was over 30 µM, the IC50 [11] was over 30 µM and the IC50 [12] was 1.1 µM.
